# ChEMBL document CHEMBL1151330, “Facile total synthesis and antimicrobial activity of the marine fatty acids (Z)-2-methoxy-5-hexadecenoic acid and (Z)-2-methoxy-6-hexadecenoic acid” (1998)
# What was measured:
# Type in all cases: functional
# [1] = tested on: Escherichia coli; experiment: Antibacterial activity against Escherichia coli ATCC 25922 after overnight incubation
# Procedure, shortened: (§1)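 Broth microdilution per NCCLS: 200 µL of the α-methoxylated fatty acid in Mueller-Hinton broth, inoculated with 10⁵ CFU, incubated overnight at 37 °C. MIC taken as the highest dilution inhibiting growth, compared with an uninoculated chemical-control well. At least three separate experiments, each in duplicate.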
# [2] = tested on: Pseudomonas aeruginosa; experiment: Antibacterial activity against Pseudomonas aeruginosa ATCC 27853 after overnight incubation; procedure, shortened: as §1
# [3] = tested on: Enterococcus faecalis; experiment: Antibacterial activity against Streptococcus faecalis group D ATCC 29212 after overnight incubation; procedure, shortened: as §1
# [4] = tested on: Staphylococcus aureus; experiment: Antibacterial activity against Staphylococcus aureus ATCC 25923 after overnight incubation; procedure, shortened: as §1
MIC [1],MIC [2],MIC [3],MIC [4],Compound
> 200 mg/L,> 200 mg/L,350 µM,350 µM,CCCCCCCCCC/C=C\CC[C@H](OC)C(=O)O
> 100 mg/L,> 100 mg/L,> 100 mg/L,> 100 mg/L,CCCCCCCCCCCCCCC(OC)C(=O)O (configuration not stated)
> 200 mg/L,> 200 mg/L,350 µM,350 µM,CCCCCCCCC/C=C\CCCC(OC)C(=O)O (configuration not stated)
